M1 agonist: agonists of M1 muscarinic receptor | CHO-M1 cells, Fluo-4 calcium fluorescence, agonist mode; stronger effect = higher value | B-score at 10 µM | 64,000 tested, 3% active | AID 626;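 active = fluorescence rise, raw or as B-score row- and column-corrected plate score, outside the 99.7% band of its plate's samples, either direction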
HEK293 NFkB inh: lowers PMA/ionomycin-induced NF-kB signal in HEK293 cells | HEK-293 NF-kB luciferase reporter, luminescence | inhibition, % at 3 µM | 62,000 tested, 0.21% active | AID 465;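 active = inhibition above the mean of all tested compounds plus 3 SD, cut at about 40% in these data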
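System – HEK-293 cells with stable firefly luciferase reporter driven by four HIV NF-kB elements · Doses – one dose, 3 µM · Schedule – 1 h compound pre-incubation, 16 h PMA/ionomycin at 37 °C · Technique – luminescence from luciferase substrate reagent · Measure – percent inhibition normalized per plate to DMSO and reference-inhibitor controls · Replicates – tested once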
mHtt clearance: compounds clearing mutant huntingtin protein; HeLa Exon1htt(103Q)mCFP, aggregate imaging; zero = plate's median compound well; inhibition, % at 1.5 µM; 47,000 tested, 0.42% active; AID 853;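 active = inhibition of aggregate fluorescence above about 70%, also judged a hit by eye on the cell image, limit read from the data, passing the limit was not always enough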;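 note: cells exposed to compound for three days before fixation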
M1 antag: antagonists of rat M1 muscarinic receptor; P08482; CHO-M1 cells, Fluo-4 calcium, ACh EC80 antagonist mode; stronger effect = lower value; B-score at 10 µM; 64,000 tested, 3.4% active; AID 628;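 active = calcium fluorescence response, raw or row-and-column corrected B-score, differing from the plate sample mean either way at a set confidence level, mostly lower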
Target sequence (P08482 whole entry, looked up): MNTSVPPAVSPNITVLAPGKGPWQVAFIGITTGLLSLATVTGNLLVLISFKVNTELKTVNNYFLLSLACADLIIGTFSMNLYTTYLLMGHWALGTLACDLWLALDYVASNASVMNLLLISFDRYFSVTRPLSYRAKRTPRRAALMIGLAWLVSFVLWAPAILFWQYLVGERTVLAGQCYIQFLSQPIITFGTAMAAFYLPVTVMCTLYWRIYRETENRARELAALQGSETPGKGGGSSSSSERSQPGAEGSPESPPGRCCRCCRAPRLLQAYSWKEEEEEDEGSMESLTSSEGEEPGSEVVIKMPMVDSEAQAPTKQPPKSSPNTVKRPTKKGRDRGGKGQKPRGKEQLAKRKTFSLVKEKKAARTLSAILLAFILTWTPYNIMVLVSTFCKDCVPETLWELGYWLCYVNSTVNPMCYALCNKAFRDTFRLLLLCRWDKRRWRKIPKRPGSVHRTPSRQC
D1 allo mod: allosteric modulators of human D1 dopamine receptor; B-score at 10 µM; AID 641; HEK293 D1, CRE-luciferase, dopamine EC30 potentiation; actives deviate in either direction; P21728; 58,000 tested, 5.9% active;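 active = luminescence count or its row- and column-corrected plate score outside the 99.7% band of the plate's sample wells, on either side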
Jurkat tox 60K: reduces viability or proliferation of Jurkat cells. Jurkat E6.1 viability, ATP luminescence, 48 h. inhibition, % at 4 µM. 56,000 tested, 1.2% active. AID 463;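 active = inhibition above the mean inhibition of all tested compounds plus 3 SD, cut at about 28% in these data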
M1 antag confirm: confirmation of rat M1 muscarinic receptor antagonists; shares compounds with M1 antag; CHO-M1 cells, Fluo-4 calcium, ACh EC80 antagonism; stronger effect = lower value; calcium response (max-min fluorescence) at 10 µM; 1,700 tested, 43% active; AID 677;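 active = calcium response below the same-plate mean of wells given acetylcholine alone at its 80%-effect dose, minus 3 SD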
mGluR4 antag: acts on human mGluR4 in M1 antagonist selectivity test. fluorescence response (max-min) at 10 µM. 1,700 tested, 0.9% active. shares compounds with M1 antag. CHO-mGluR4 calcium flux, Fluo-4 fluorescence, glutamate EC80; stronger effect = lower value;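 active = fluorescence response below the plate's average for near-maximal glutamate wells, less 3 SD of those wells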;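 note: raw unnormalized fluorescence span taken in the window right after glutamate addition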
Of the large screens only hits and unclear results are named; the others gave an inactive call (follow-up assays come after a bar, where shown). Sampled rows, rich in hits. Any-hit rate of the full collection: about 9.5%.

Cn1c(Cc2ccccc2)nnc1SCC(=O)c1ccc(Br)s1	M1 antag -1.69 | M1 antag confirm 461 | mGluR4 antag inactive
O=C(Cc1coc2ccc3ccccc3c12)N1CCN(c2ncccn2)CC1	M1 antag -3.3 | M1 antag confirm inactive | mGluR4 antag inactive
CC(=O)Nc1ccc(S(=O)(=O)N2CCN(C34CC5CC(CC(C5)C3)C4)CC2)cc1	M1 antag -3.1 | M1 antag confirm inactive | mGluR4 antag inactive
CCSC1=C(C#N)C2(CCCCC2)C(C#N)=C(N)N1	M1 antag -2.7 (no result: mHtt clearance) | M1 antag confirm inactive | mGluR4 antag inactive
CCOC(=O)Nc1ccc2c(c1)N(C(=O)N(CC)CC)c1ccccc1CC2	none (no result: HEK293 NFkB inh, mHtt clearance, Jurkat tox 60K)
COc1ccc(OC)c(NC2c3ccccc3C(=O)N2c2cccnc2)c1 (stereo unspecified)	none (no result: mHtt clearance)
Cc1csc(SCC(=O)N2CCN(S(=O)(=O)c3ccccc3)CC2)n1	none
O=C(NC1CCCCC1)c1ccc(S(=O)(=O)NCc2ccco2)cc1	M1 antag -2.4 (no result: D1 allo mod) | M1 antag confirm inactive | mGluR4 antag inactive
COc1ccc(-c2noc(CSc3nc(N)c(-c4ccccc4)c(=O)[nH]3)n2)cc1	M1 antag -3.37 | M1 antag confirm inactive | mGluR4 antag inactive
Cc1oc(-c2cccc(Cl)c2)nc1CN1CCCC(C(=O)NC(C)c2ccc3c(c2)OCCO3)C1 (stereo unspecified)	M1 antag -0.94 (no result: mHtt clearance, D1 allo mod) | M1 antag confirm inactive | mGluR4 antag inactive
COc1ccc(CNC(=O)CN(CC2CCCO2)C(=O)CNS(=O)(=O)c2ccccc2)cc1 (stereo unspecified)	M1 antag -2.44 (no result: mHtt clearance) | M1 antag confirm inactive | mGluR4 antag inactive
Cc1cccn2c(=O)c3cc(C(=O)NC(C)c4ccccc4)c(=N)n(CCCn4ccnc4)c3nc12 (stereo unspecified)	M1 antag -2.9 (no result: mHtt clearance) | M1 antag confirm 317 | mGluR4 antag inactive
O=C1CC(N2CCN(C/C=C/c3ccccc3)CC2)C(=O)N1CCc1ccccc1 (stereo unspecified)	M1 antag -4 (no result: mHtt clearance) | M1 antag confirm 422 | mGluR4 antag inactive
CCOC(=O)N1CCN(CC(O)COCC2=CCC3CC2C3(C)C)CC1 (stereo unspecified)	M1 antag -6.34 (no result: mHtt clearance) | M1 antag confirm 456 | mGluR4 antag inactive
CCOCCCNC(=O)CCSc1ccc(C)cc1	none (no result: M1 agonist, HEK293 NFkB inh, M1 antag, D1 allo mod, Jurkat tox 60K)
Cc1noc(C)c1S(=O)(=O)Nc1ccc(C(=O)N2CCN(c3ccc(Cl)cc3)CC2)cc1	M1 antag -2.43, D1 allo mod -3.69 (no result: mHtt clearance) | M1 antag confirm inactive | mGluR4 antag inactive
Cc1c(C)[n+](=O)c(-c2cccs2)c(C)n1[O-]	none
COc1ccc(/C=N/NC(=O)C(=O)NCc2cccnc2)cc1OC	none (no result: M1 agonist, HEK293 NFkB inh, M1 antag, D1 allo mod, Jurkat tox 60K)
O=C(NCC1CCCO1)c1ccc(S(=O)(=O)N2CCC(c3nc4ccc(Cl)cc4[nH]3)CC2)cc1 (stereo unspecified)	none (no result: M1 agonist, HEK293 NFkB inh, M1 antag, D1 allo mod, Jurkat tox 60K)
C=CCn1c(=O)c2ccccc2n2c(SCc3nnc(-c4ccccc4Br)o3)nnc12	none (no result: mHtt clearance)
O=C(CN1CCSCC1)N1CCc2[nH]c3ccc(Br)cc3c2C1	M1 antag -11.2 | M1 antag confirm 124 | mGluR4 antag inactive
Cc1ccc(NC(=O)N2CCC(C(=O)NCC(C)C)CC2)cc1	none (no result: mHtt clearance)
Cc1ccc2nc(NC3=NCN(Cc4ccc5c(c4)OCO5)CN3)nc(C)c2c1	M1 antag -4.18 | M1 antag confirm 90.1 | mGluR4 antag inactive
O=C(Nc1ccccc1C(=O)NCc1ccco1)NC1CCCCC1	M1 antag -3.1 (no result: Jurkat tox 60K) | M1 antag confirm inactive | mGluR4 antag inactive
COc1ccc(NC(=O)CSc2nccc(C)n2)cc1	none (no result: mHtt clearance)
CCNS(=O)(=O)c1ccc(Br)c(OC)c1	none (no result: M1 agonist, HEK293 NFkB inh, M1 antag, D1 allo mod, Jurkat tox 60K)
O=C(Nc1cccc(S(=O)(=O)C(F)F)c1)c1ccc(Cl)c(S(=O)(=O)N2CCOCC2)c1	M1 antag -2.2 (no result: mHtt clearance) | M1 antag confirm inactive | mGluR4 antag 104
CCc1ccc(N(C(C)=O)C2C=CS(=O)(=O)C2)cc1 (stereo unspecified)	none
O=S1(=O)CC=C(CSc2nc3ccccc3[nH]2)C1	M1 antag -2.3 (no result: mHtt clearance, D1 allo mod) | M1 antag confirm inactive | mGluR4 antag inactive
COc1ccccc1NC(=O)Cn1cnc2c(cnn2-c2ccc(C)c(C)c2)c1=O	none (no result: D1 allo mod)
COc1cccc(OCC(O)CN2CCC(Cc3ccccc3)CC2)c1 (stereo unspecified)	M1 antag -2.2 (no result: mHtt clearance) | M1 antag confirm 347 | mGluR4 antag inactive
O=C(CSc1ccc2c(c1)OCCO2)Nc1ccc(Cl)cn1	M1 antag -3.22 | M1 antag confirm inactive | mGluR4 antag inactive
Cc1ccc2[nH]c3c(c2c1)CN(C(=O)CN1c2ccc(F)cc2CCC1C)CC3 (stereo unspecified)	none (no result: M1 agonist, HEK293 NFkB inh, M1 antag, D1 allo mod, Jurkat tox 60K)
O=C(NCc1ccco1)C1c2ccccc2Oc2ccccc21	M1 antag -5.38 | M1 antag confirm inactive | mGluR4 antag inactive
CC(C)OC(=O)NCN1C(=O)C2C3C=CC(C3)C2C1=O (stereo unspecified)	none (no result: M1 agonist, HEK293 NFkB inh, M1 antag, D1 allo mod, Jurkat tox 60K)
Cc1cccc(NC(=O)CCc2c(C)nc3ncnn3c2C)n1	none (no result: M1 agonist, HEK293 NFkB inh, M1 antag, D1 allo mod, Jurkat tox 60K)
COc1ccc(NS(=O)(=O)c2cc(C(=O)O)ccc2C)cc1	none
CCOC(=O)c1cc2sccc2n1CC(=O)OC	none (no result: M1 agonist, HEK293 NFkB inh, M1 antag, D1 allo mod, Jurkat tox 60K)
CN(C)CCCN1C(=O)C(=O)/C(=C(/O)c2ccc(S(=O)(=O)N(C)C)cc2)C1c1ccncc1 (stereo unspecified)	none (no result: mHtt clearance)
Cc1sc2c(=O)n3c(nc2c1C(=O)NC1CCCCC1)CCCCC3	none (no result: M1 agonist, HEK293 NFkB inh, M1 antag, D1 allo mod, Jurkat tox 60K)
Cc1ccc(N=c2ssnc2Cl)cc1	none (no result: M1 agonist, HEK293 NFkB inh, M1 antag, D1 allo mod, Jurkat tox 60K)
O=C1c2cccnc2C(=O)N1C1CCCCC1	none
Cn1c(=O)c2c(n(Cc3ccccc3)c1=O)NC(=O)C2CC(=O)NCc1cccc(Cl)c1 (stereo unspecified)	none (no result: M1 agonist, HEK293 NFkB inh, M1 antag, D1 allo mod, Jurkat tox 60K)
CN1CCN(C(=O)c2ccc(COc3ccc(Cl)cc3Cl)cc2)CC1	M1 antag -2.7 | M1 antag confirm inactive | mGluR4 antag inactive
COc1ccc(S(=O)(=O)N2CCC(C(=O)N3CCCCCC3)CC2)cc1	none (no result: mHtt clearance)
O/N=C1/CCc2nonc2/C1=N/O	none
Cc1cc(C)c(S(=O)(=O)N2CCCCC2)c(C)c1-n1ncnn1	none
COCCCNC(=O)CS(=O)(=O)Cc1nc(-c2ccccc2C)oc1C	M1 antag -3.04 (no result: mHtt clearance) | M1 antag confirm inactive | mGluR4 antag inactive
Cc1cc(C(=O)CSc2nnc(-c3cccs3)n2Cc2ccccc2)c(C)n1C	none
CCC(=O)Nc1ccc(S(=O)(=O)Nc2cccnc2)cc1	none
CS(=O)(=O)n1nc(C(=O)N2CCOCC2)nc1N	none (no result: HEK293 NFkB inh, mHtt clearance, D1 allo mod, Jurkat tox 60K)
Cc1cccc(-c2noc(CCCOc3ccc(Cl)cc3Cl)n2)c1	none (no result: M1 agonist, HEK293 NFkB inh, M1 antag, D1 allo mod, Jurkat tox 60K)
Cc1nn(C)c(C)c1CN(C)C(=O)c1cc2n(n1)C(C(F)(F)F)CC(c1cccs1)N2 (stereo unspecified)	M1 antag -3.46 (no result: mHtt clearance) | M1 antag confirm inactive | mGluR4 antag inactive
